Reference: ChEMBL document CHEMBL1127332, “Pyrido[2,3-d]pyrimidine angiotensin II antagonists” (J Med Chem, 1994)

What was measured:
Rattus norvegicus = test: Maximum percent change in A II supported mean arterial pressure 60 minutes following 3 mg/kg i.d. administration.; type: functional; conditions: Artery, intraduodenal, in the assay text read “at the time of maximum effect following” for “60 minutes following”, read-out: Inhibition
How it was run: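 Anesthetized rats, ganglion blocked with mecamylamine 3 mg/kg iv, under A II infusion until pressure stabilized. Agent suspended in methyl cellulose and given 3 mg/kg through a duodenal cannula (1 mL/kg). MAP followed for 240 min. Fall expressed as percent of the A II-supported pressure. Maximum change and its time recorded, n = 3. Adjusted AUC between control and treated MAP/time curves.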

[1] = target: T1, Angiotensin II receptor (AT-1) type-1 (Rattus norvegicus, UniProt P29089+P25095); test: In vitro inhibition of specific binding of [125 I] A II to rat liver membrane.
T1 sequence (P29089 whole entry): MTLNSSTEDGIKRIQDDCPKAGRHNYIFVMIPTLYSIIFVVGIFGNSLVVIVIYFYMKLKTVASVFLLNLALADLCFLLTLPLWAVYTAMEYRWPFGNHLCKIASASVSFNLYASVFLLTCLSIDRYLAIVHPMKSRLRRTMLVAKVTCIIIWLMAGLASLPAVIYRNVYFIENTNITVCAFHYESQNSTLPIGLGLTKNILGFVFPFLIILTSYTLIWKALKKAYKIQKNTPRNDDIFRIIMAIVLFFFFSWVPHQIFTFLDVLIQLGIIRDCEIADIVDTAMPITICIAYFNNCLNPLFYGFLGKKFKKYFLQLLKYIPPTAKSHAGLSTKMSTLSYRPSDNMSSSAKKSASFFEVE
T1 sequence (P25095 whole entry): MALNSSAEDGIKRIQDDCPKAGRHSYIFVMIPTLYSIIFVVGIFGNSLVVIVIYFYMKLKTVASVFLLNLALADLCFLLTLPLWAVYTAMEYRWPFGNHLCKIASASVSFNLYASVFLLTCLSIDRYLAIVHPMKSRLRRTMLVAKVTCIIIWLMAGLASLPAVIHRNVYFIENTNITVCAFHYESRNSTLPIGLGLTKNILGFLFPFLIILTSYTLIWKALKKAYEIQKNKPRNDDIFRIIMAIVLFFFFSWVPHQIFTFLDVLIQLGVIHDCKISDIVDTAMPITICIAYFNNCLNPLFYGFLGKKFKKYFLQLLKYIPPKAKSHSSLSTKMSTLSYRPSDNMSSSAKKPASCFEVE
How it was run: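 Rat liver membrane preparation (AT1 sites), diluted in kit buffer. Nonspecific binding defined with 10⁻⁴ M A II, standard curve 10⁻¹⁰–10⁻⁷ M. Reaction stopped with saline and glass-fiber filtration, then gamma counting.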

[2] = Partition coefficient (logP); type: physicochemical; conditions: octanol/water
[3] = Partition coefficient (logD) (octanol/0.01 N K2HPO4); type: physicochemical
How it was run: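 Distribution coefficient measured between octanol and pH 7.4 phosphate buffer.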

SMILES | maximum percent change in A II-supported mean arterial pressure at 3 mg/kg (Rattus norvegicus) [%] | IC50 [1] [µM] | logP [2] | logD [3]
Cc1nc(C)c2c(n1)N(Cc1ccc(-c3ccccc3-c3nn[nH]n3)nc1)C(=O)CC2 | -16 | 0.0243 | – | –
Cc1nc(C=O)c2c(n1)N(Cc1ccc(-c3ccccc3-c3nn[nH]n3)cc1)C(=O)CC2 | – | 0.0507 | – | –
Cc1nc(C(C)C)nc2c1CCC(=O)N2Cc1ccc(-c2ccccc2-c2nn[nH]n2)cc1 | -40 | 0.0022 | – | –
CCc1nc(C)c2c(n1)N(Cc1ccc(-c3ccccc3-c3nn[nH]n3)cc1)C(=O)CC2 | -76 | 0.0013 | – | –
Cc1nc(C)c2c(n1)N(Cc1ccc(-c3ccccc3C(=O)[O-])cc1)C(=O)CC2.[K+] | -36 | 0.085 | – | –
CCCCc1nc(Cl)c(CO)n1Cc1ccc(-c2ccccc2-c2nnn[nH]2)cc1 [LOSARTAN] | -72 | – | – | –
Cc1nc(C)c2c(n1)N(Cc1ccc(-c3ccccc3-c3nn[nH]n3)cc1)C(=O)C(C)C2 (stereo not drawn) | -63 | 0.0032 | 3.91 | –
Cc1nc(C)c2c(n1)N(Cc1ccc(-c3ccccc3-c3nn[nH]n3)cc1)C(=O)C(C)(C)C2 | -66 | 0.003 | 4.43 | 1.21
Cc1nc(CO)nc2c1CCC(=O)N2Cc1ccc(-c2ccccc2-c2nn[nH]n2)cc1 | -30 | 0.285 | – | –
Cc1nc(C)c2c(n1)N(Cc1ccc(-c3ccccc3-c3nn[nH]n3)cn1)C(=O)CC2 | -34 | 0.0494 | – | –
CCCc1nc(C)nc2c1CCC(=O)N2Cc1ccc(-c2ccccc2-c2nn[nH]n2)cc1 | -86 | 0.0018 | 4.45 | –
Cc1nc(C)c2c(n1)N(Cc1ccc(-c3ccccc3-c3nnn[nH]3)cc1)C(=O)CC2 [TASOSARTAN] | -97 | 0.0052 | 3.39 | 0.49
CCCc1nc(C)c2c(n1)N(Cc1ccc(-c3ccccc3-c3nn[nH]n3)cc1)C(=O)CC2 | -58 | 0.00135 | – | –
CCc1nc(C)nc2c1CCC(=O)N2Cc1ccc(-c2ccccc2-c2nn[nH]n2)cc1 | -104 | 0.0023 | 3.92 | –
Cc1nc(C)c2c(n1)N(Cc1ccc(-c3ccccc3-c3nn[nH]n3)cc1)CCC2 | -20 | 0.17 | – | –
Cc1nc2c(c(C(F)(F)F)n1)CCC(=O)N2Cc1ccc(-c2ccccc2-c2nn[nH]n2)cc1 | -68 | 0.0246 | – | –
Cc1nc(C(C)C)c2c(n1)N(Cc1ccc(-c3ccccc3-c3nn[nH]n3)cc1)C(=O)CC2 | -44 | 0.013 | 4.32 | 1.41
Cc1nc2c(c(C(F)(F)F)n1)CCC(=O)N2Cc1ccc(-c2ccccc2-c2nn[nH]n2)nc1 | -41 | 0.0949 | – | –
